Screening results deposited in PubChem by Sanford-Burnham Center for Chemical Genomics.
This is a sample that favours compounds with a hit; in the whole collection about 1.8% have one here.
HKDC1 inhibitor: inhibitors of human hexokinase HKDC1 | Q2TB90 | AID 493160 | recombinant HKDC1, G6PDH/diaphorase resazurin coupled fluorescence | inhibition, % at 20 µM | 0.16% of 340,000 active;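 active means inhibition above about 35% when tested at 20 µM, limit read from the data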;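 further: plate controls were DMSO wells with enzyme for no effect and DMSO wells lacking enzyme for full effect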
Target sequence (Q2TB90 whole entry, looked up): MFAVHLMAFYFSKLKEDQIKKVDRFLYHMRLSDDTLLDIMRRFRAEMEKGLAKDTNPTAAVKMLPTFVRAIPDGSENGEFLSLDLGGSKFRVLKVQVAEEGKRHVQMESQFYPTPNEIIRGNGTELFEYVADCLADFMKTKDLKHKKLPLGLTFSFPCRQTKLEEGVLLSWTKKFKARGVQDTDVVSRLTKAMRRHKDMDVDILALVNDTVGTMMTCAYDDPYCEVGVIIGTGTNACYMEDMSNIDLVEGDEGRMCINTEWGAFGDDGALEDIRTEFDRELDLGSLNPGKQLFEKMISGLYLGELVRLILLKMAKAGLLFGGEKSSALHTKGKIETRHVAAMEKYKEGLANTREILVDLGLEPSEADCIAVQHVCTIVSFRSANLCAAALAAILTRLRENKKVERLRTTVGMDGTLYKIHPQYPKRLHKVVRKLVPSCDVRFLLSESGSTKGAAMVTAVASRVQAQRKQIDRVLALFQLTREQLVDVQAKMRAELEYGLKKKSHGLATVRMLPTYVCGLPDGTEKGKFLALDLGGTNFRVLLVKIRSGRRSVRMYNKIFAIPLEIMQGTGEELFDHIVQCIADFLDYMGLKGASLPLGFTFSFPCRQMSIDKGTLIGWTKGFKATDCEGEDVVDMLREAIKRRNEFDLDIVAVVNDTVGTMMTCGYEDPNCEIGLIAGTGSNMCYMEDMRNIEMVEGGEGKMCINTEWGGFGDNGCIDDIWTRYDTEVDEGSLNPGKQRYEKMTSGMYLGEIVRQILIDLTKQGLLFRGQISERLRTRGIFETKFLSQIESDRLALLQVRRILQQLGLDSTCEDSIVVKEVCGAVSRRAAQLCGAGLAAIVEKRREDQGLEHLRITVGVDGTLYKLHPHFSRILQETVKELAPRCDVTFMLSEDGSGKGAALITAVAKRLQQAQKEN
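Assay system: recombinant HKDC1 hexokinase; detection: coupled resazurin fluorescence, excitation 525 nm, emission 613 nm; benchmarks: DMSO-plus-enzyme-mix negative control, buffer-substituted positive control; compound dosing: single 20 µM dose; schedule: 90 min at room temperature in dark; also added: glucose plus 1 mM ATP as hexokinase substrates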
DNMT1 block: blocks human DNA methyltransferase DNMT1; inhibition (reported as % activation of signal), % at 10 µM; P26358; 0.83% of 360,000 active; DNMT1 molecular beacon, Hinp1I cleavage, fluorescence; in the data active means inhibition above about 50%
Scp-1 inhibitor: Scp-1 (human) phosphatase inhibition; Q9GZU7; Recombinant Scp1, phosphopeptide, malachite green phosphate absorbance; inhibition, % at 20 µM; 0.88% of 340,000 active;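 active means inhibition above about 50% at 20 µM, limit read from the data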;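 further: plate controls were DMSO wells with enzyme for no effect and wells lacking enzyme for full effect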
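assay system = SCP-1 phosphatase catalytic domain, residues 76-261 | buffer or medium = 50 mM Tris acetate pH 5.5, 0.005% Tween-20, 10 mM MgCl2 | incubation = enzyme reaction 45 min at room temperature, colour 5 min, stabilisation 30 min | signal = Phosphate-binding colour reagent, absorbance read at 630 nm | measure = % inhibition at 20 µM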
LMPTP block: LMPTP (human) inhibition; P24666; recombinant LMPTP-A, OMFP fluorogenic substrate, fluorescence intensity; 0.22% of 360,000 active; AID 651560; inhibition, % at 20 µM;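 active means compounds that cut the enzyme signal by at least half of the control window in the single-dose screen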;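 further: plate controls were DMSO wells with enzyme plus substrate for no effect and substrate without enzyme for full effect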
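test system = LMPTP-A | amount = 0.625 nM LMPTP-A final | reagent = fluorogenic phosphatase substrate OMFP at 400 µM final | incubation = 50 min at room temperature | benchmarks = no-enzyme low control, uninhibited high control | medium = Bis-Tris pH 6.0, DTT, detergent | signal = fluorescence intensity of OMFP turnover product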
STEP block: STEP (human) phosphatase inhibition | recombinant STEP, OMFP fluorogenic substrate, fluorescence | inhibition, % at 20 µM | 0.25% of 360,000 active | AID 588621;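 active means inhibition at 20 µM, scaled per plate between control wells, above about 37%, limit read from the data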;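 further: 0% = DMSO with enzyme and substrate and 100% = substrate only without enzyme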
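material = STEP tyrosine phosphatase | reagent = fluorogenic phosphatase substrate OMFP at 25 µM final | doses = single compound dose of 20 µM, 1% DMSO final | schedule = 20 min reaction, room temperature, in the dark | measured by = fluorescence, 480/540 nm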
SUMO1 PPI mod: modulators of human SUMO1-mediated protein-protein interactions; 0.33% of 360,000 active; SUMO1 binding to a labelled peptide, TR-FRET, 1 h; P63165; inhibition, % at 20 µM; in the data active means inhibition above about 37%
Scp-1 conf: confirmation of human Scp-1 phosphatase inhibitors; AID 540281; inhibition, % at 20 µM; 61% of 2,500 active; recombinant SCP-1 catalytic domain, phosphate release, malachite green absorbance; shares compounds with Scp-1 inhibitor;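 further: plate controls were DMSO with enzyme for no effect and buffer wells lacking enzyme for full effect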
Scp-1 MG ctr: interferes with malachite green readout, flagging false Scp-1 hits; shares compounds with Scp-1 inhibitor; 2,500 tested, under 10 active; Colorimetric interference counterscreen, malachite green absorbance 630 nm; apparent inhibition (interference), % at 20 µM;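 further: compounds added after enzyme reaction finished so only phosphate colour detection is probed; plate controls were DMSO wells with completed Scp-1 reaction for no effect and substrate wells lacking enzyme for full effect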
Scp-1 Tm shift: Scp-1 (human) binding by thermal shift | shares compounds with Scp-1 inhibitor | Recombinant SCP1, Sypro Orange thermal shift Tm | thermal shift relative to vanadate control, % at 40 µM | 25% of 1,500 active | AID 540329;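 active means substances whose mean melting-temperature shift, as a percentage of the reference inhibitor's shift, reaches about 5.3%, limit read from the data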;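 further: 0% = Tm of DMSO wells and 100% = Tm with sodium orthovanadate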
Beacon interf DR: counter-screen for DNMT1 inhibitors: spectral interference, dose response; shares compounds with DNMT1 block; molecular beacon fluorescence; IC50, µM; 200 tested, under 10 active; AID 602382; call rule not given here
DNMT1 confirm: DNMT1 inhibition confirmation, single concentration; shares compounds with DNMT1 block; DNMT1 molecular beacon HinP1I cleavage, fluorescence; inhibition, % at 10 µM; 8% of 2,300 active; AID 602385;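 active means average inhibition of at least 30% in the single-concentration confirmation test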
DNMT1 interf: beacon fluorescence artifact counter-screen | shares compounds with DNMT1 block | DNMT1 molecular beacon spectral interference counterscreen, fluorescence 485/520 | activation (fluorescence interference), % at 10 µM | 1% of 2,300 active | AID 602387;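 active means activation of at least 30% at 10 µM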;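 further: DNMT1 catalytic domain with a HinP1I cleavage step and a FAM/dabcyl DNA beacon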
* hit, by the source's call; / = no result given.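 How the source made its calls, unless noted: active means inhibition of at least 30% at 20 µM; inactive means the rest.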

SMILES	HKDC1 inhibitor	DNMT1 block	Scp-1 inhibitor	LMPTP block	STEP block	SUMO1 PPI mod	Scp-1 conf	Scp-1 MG ctr	Scp-1 Tm shift	DNMT1 confirm	DNMT1 interf	others
O=C(OCc1cc(=O)n2c(n1)sc1ccccc12)c1cccc(O)c1	4.6	98.1*	78.9*	7.8	0.5	11.6	57.7*	-19.2	4.9	23.1	5.4
COc1cc(NC(=O)CCc2nnc3ccc(N4CCC5(CC4)OCCO5)nn23)cc(OC)c1	-3.5	-1.6	5.9	-1.6	-1.9	6.6	/	/	/	/	/
CC1CCC2(CC1)NC(=O)N(CC(=O)Nc1sc3c(c1C(N)=O)CCC3)C2=O (centres undefined)	10.0	70.2*	85.9*	6.1	20.7	18.2	65.4*	-10.6	12.2*	4.9	-0.7
Cc1ccccc1C(=O)N1CCC(C(=O)N(CC(C)C)c2c(N)n(CC(C)C)c(=O)[nH]c2=O)CC1	4.3	1.6	4.7	-0.5	-2.1	0.6	/	/	/	/	/
O=C(COC(=O)c1cncc(Br)c1)NCc1ccco1	23.3	102.2*	88.1*	9.0	13.7	63.2*	54.1*	-20.2	-9.6	4.7	2.7
CC(C)C[C@@H]1COc2cccc(N3CCC[C@H]3CO)c2S(=O)(=O)N1	/	/	/	-0.9	/	4.9	/	/	/	/	/
Cc1ccnc(NS(=O)(=O)c2ccc(NC(=O)Cc3cccs3)cc2)n1	5.7	89.5*	59.9*	14.4	0.7	15.1	73.3*	-5.4	6.8*	22.1	-3.4	Beacon interf DR=>99
Cc1cccc(C)c1NC(=O)C1(C)CSCC(=O)N1Cc1cccc(C(F)(F)F)c1 (centres undefined)	/	/	/	-0.4	/	3.5	/	/	/	/	/
Cc1ncc([N+](=O)[O-])n1CCOC(=O)c1cc(Cl)cc(Cl)c1N	6.4	60.5*	61.6*	5.8	3.0	-2.7	68.2*	-11.4	12.0*	4.0	3.2
COc1ccc(N2Cc3cccc(C(=O)N4CCN(C(=O)c5ccco5)CC4)c3C2=O)cc1	18.6	80.3*	92.3*	10.2	2.9	9.3	60.2*	-18.4	3.5	29.4	-1.8	Beacon interf DR=>99
CC(=O)c1ccc(S(=O)(=O)NCCC(=O)NC2CCN(Cc3ccccc3)CC2)cc1	-4.7	1.9	-6.7	1.3	-2.6	-10.6	/	/	/	/	/
CCCCn1nnnc1C(c1cc2ccccc2o1)N1CCN(C(=O)OC(C)(C)C)CC1 (centres undefined)	/	/	/	2.7	/	-6.0	/	/	/	/	/
O=CC(O)C1OC(=O)C(O)C1O (centres undefined)	-3.9	89.8*	63.6*	6.5	9.9	10.6	43.1*	-9.0	-14.6	44.2*	4.5	Beacon interf DR=>99
O=C(Cc1cccs1)Nc1nnc(Cc2ccccc2)s1	8.4	99.2*	81.6*	42.2	12.0	4.9	75.8*	-8.5	4.4	7.9	2.4
COc1ccccc1-n1c(SCC(=O)N2CCOCC2)nc2cccnc21	-5.3	-0.4	-0.3	0.0	-0.9	1.8	/	/	/	/	/
CCCCCc1nnc(NC(=O)Cc2cccs2)s1	5.5	59.4*	68.5*	6.0	9.0	3.6	85.3*	1.4	6.3*	9.8	2.2
CCCN(C(=O)c1cccc(-n2cccc2)c1)c1c(N)n(Cc2ccccc2)c(=O)[nH]c1=O	9.9	80.9*	74.5*	15.2	3.5	21.0	65.7*	-8.7	-17.0	12.1	-0.4
CC1=C(C(=O)N2CCOCC2)CC(CC(=O)NCc2cccc3ccccc23)C(=O)N1Cc1ccc(C(C)(C)C)cc1 (centres undefined)	/	-7.1	/	0.5	-0.2	-2.7	/	/	/	/	/
O=C(NNC(=O)c1ccccc1F)c1ccc2nc[nH]c2c1	-4.0	1.3	11.2	0.6	-2.6	4.1	/	/	/	/	/
CCN(CC)C(=O)C1=C(C)N(CCC2=CCCCC2)C(=O)C(CC(=O)NCc2cccs2)C1 (centres undefined)	/	3.1	/	0.0	0.5	5.3	/	/	/	/	/
CCCCCC(=O)NNC(=O)c1ccc(F)cc1	-7.0	4.8	-3.9	-0.3	0.0	-3.0	/	/	/	/	/
Cc1ccc(-c2cc(C(=O)Nc3cccnc3)c3ccccc3n2)o1	7.0	50.5*	60.1*	2.2	1.3	0.4	57.4*	-1.0	5.7*	/	/
O=C(O)COc1ccc(NC(=O)c2ccc3c(c2)C(=O)N(CC2CCCO2)C3=O)cc1 (centres undefined)	/	1.6	/	-1.1	-3.3	-26.6	/	/	/	/	/
